Calls of active or inactive are those of the source. The calls are words filed in the database; no cut-off is given here.
Legend:
[1] = Irreversible inhibition of RPA (unknown origin); set-up: species or system Homo sapiens
Homo sapiens = species: Homo sapiens; test: Inhibition of 5'[32P]-labeled 34 base ssDNA binding to SUMO-His6-tagged RPA DBD A/B domain (181-432 residues) (unknown origin) expressed in Escherichia coli BL21 (DE3) cells preincubated for 30 mins followed by labeled DNA addition and measured after 5 mins by electrophoretic mobility shift assay
[2] = Inhibition of 5'[32P]-labeled 34 base ssDNA binding to recombinant full length human RPA expressed in Escherichia coli cells preincubated for 30 mins followed by labeled DNA addition and measured after 5 mins by electrophoretic mobility shift assay
Method in brief: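 Purified heterotrimeric human RPA without tags or modifications, binding to ssDNA read by EMSA. […] IC50 is the mean of at least three independent experiments, reported as mean ± SD.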

Salmon testes DNA = test: Displacement of SYBR-green from salmon sperm DNA assessed as DNA intercalation by measuring reduction in fluorescence at 5 to 20 uM after 5 mins by fluorescent intercalator displacement assay; assay type: nucleic-acid assay; details: Salmonidae
Method in brief: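 Sybr-green intercalator bound to DNA. Displacement was read as a fall in fluorescence across a range of compound concentrations. Doxorubicin served as the positive control.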

[3] = Aqueous solubility of compound in unbuffered H2O at pH 7 by absorbance spectroscopy based LC-MS analysis; assay type: physicochemical; details: buffer
Method in brief: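 Aqueous solubility was measured in three independent determinations and reported as mean and SD.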

[4] = Drug uptake in human H460 cells at 20 uM incubated for 4 hrs by LC-MS analysis; assay type: ADME, cell-based; details: nci-h460, 4 h
Method in brief: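 H460 NSCLC cells. Individual points come from three independent determinations and are reported as mean and SD.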

| Compound | IC50 ([2]; read-out: IC50) [µM] | solubility [3] | also measured |
| --- | --- | --- | --- |
| CC1(C)[C@@H]2CC[C@@]1(C)[C@H](OC(=O)CI)C2 | – | – | IC50 [1]: 10 µM |
| CCOc1ccc2cc(C3CC(c4ccc(-c5ccc(Cl)nc5)cc4)=NN3C(=O)CCCC(=O)O)c(Cl)nc2c1 (stereo not given) | 1.6 | Soluble | inhibition (Homo sapiens): Active; Drug uptake [4]: Active; inhibition (Salmon testes DNA): inactive |
| C=CC(=O)Oc1ccc(C2=NN(C(=O)CCCC(=O)O)C(c3cc4ccc(OCC)cc4nc3Cl)C2)cc1 (stereo not given) | 8.9 | – | – |
| CCOc1ccc2cc(C3CC(c4ccc(-c5ccc(N6CCOCC6)cc5)cc4)=NN3C(=O)CCCC(=O)O)c(Cl)nc2c1 (stereo not given) | 3.1 | – | inhibition (Homo sapiens): Active |
| CCOc1ccc2cc(C3CC(c4ccc(I)cc4)=NN3C(=O)CCCC(=O)NCCN3CCOCC3)c(Cl)nc2c1 (stereo not given) | 10.5 | – | – |
| CCOc1ccc2cc(C3CC(c4ccc(I)cc4)=NN3C(=O)CCCC(=O)O)c(Cl)nc2c1 (stereo not given) | 15.3 to 18 | Soluble | Drug uptake [4]: Not Active |
| CCOc1ccc2cc(C3CC(c4ccc(-c5ccco5)cc4)=NN3C(=O)CCCC(=O)O)c(Cl)nc2c1 (stereo not given) | 2.1 | – | inhibition (Homo sapiens): Active; inhibition (Salmon testes DNA): inactive |
| CCOc1ccc2cc(C3CC(c4ccc(I)cc4)=NN3C(=O)CCCC(=O)N3CCOCC3)c(Cl)nc2c1 (stereo not given) | 6.6 | – | – |
| CCOc1ccc2cc(C3CC(c4ccc(OC(=O)N5CCOCC5)cc4)=NN3C(=O)CCCC(=O)O)c(Cl)nc2c1 (stereo not given) | > 25 | – | – |
| CCOc1ccc2cc(C3CC(c4ccc(I)cc4)=NN3c3cccc(C(=O)O)c3)c(Cl)nc2c1 (stereo not given) | – | – | IC50 [2]: Not Active |
| CCOc1ccc2cc(C3CC(c4ccc(Br)cc4)=NN3C(=O)CCC(=O)O)c(Cl)nc2c1 (stereo not given) | 38 | – | – |
| CCOc1ccc2cc(C3CC(c4ccc(Br)cc4)=NN3C(=O)CCCC(=O)NCCCN3CCOCC3)c(Cl)nc2c1 (stereo not given) | 10 | Soluble | – |
| CCOc1ccc2cc(C3CC(c4ccc(-c5ccc(F)nc5)cc4)=NN3C(=O)CCCC(=O)O)c(Cl)nc2c1 (stereo not given) | 2.6 | Soluble | – |
| CC1(C)[C@@H]2CC[C@@]1(C)[C@H](OC(=O)CBr)C2 | – | – | IC50 [1]: 16 µM |
| CCOc1ccc2cc(C3CC(c4ccc(I)cc4)=NN3C(=O)CCCC(=O)NCCCN3CCOCC3)c(Cl)nc2c1 (stereo not given) | 4.9 | Soluble | Drug uptake [4]: Active; inhibition (Salmon testes DNA): inactive |
| CCOc1ccc2cc(C3CC(c4ccc(-c5ccc(F)nc5)cc4)=NN3C(=O)CCCC(=O)NCCCN3CCOCC3)c(Cl)nc2c1 (stereo not given) | 2.3 | Soluble | Drug uptake [4]: Active |
| CCOC(=O)CCCC(=O)N1N=C(c2ccc(I)cc2)CC1c1cc2ccc(OCC)cc2nc1Cl (stereo not given) | – | – | IC50 [2]: Not Active |
| COc1cccc2c1C(=O)c1c(O)c3c(c(O)c1C2=O)C[C@@](O)(C(=O)CO)C[C@@H]3O[C@H]1C[C@H](N)[C@H](O)[C@H](C)O1 | – | – | inhibition (Salmon testes DNA): Dose-dependent effect |

The next lines start with results.

| IC50 ([2]; read-out: IC50) [µM] | solubility [3] | Compound | also measured |
| --- | --- | --- | --- |
| 1 | – | CCOc1ccc2cc(C3CC(c4ccc(-c5ccc(Br)nc5)cc4)=NN3C(=O)CCCC(=O)O)c(Cl)nc2c1 (stereo not given) | inhibition (Homo sapiens): Active; inhibition (Salmon testes DNA): inactive |
| 4.3 | Soluble | CCOc1ccc2cc(C3CC(c4ccc(-c5ccc(C(F)(F)F)nc5)cc4)=NN3C(=O)CCCC(=O)O)c(Cl)nc2c1 (stereo not given) | – |
| 19.2 | Soluble | CCOc1ccc2cc(C3CC(c4ccc(Br)cc4)=NN3C(=O)CCCC(=O)O)c(Cl)nc2c1 (stereo not given) | – |
| 1.7 | – | CCOc1ccc2cc(C3CC(c4ccc(-c5cnoc5)cc4)=NN3C(=O)CCCC(=O)O)c(Cl)nc2c1 (stereo not given) | inhibition (Homo sapiens): Active |
| 2.3 | – | CCOc1ccc2cc(C3CC(c4ccc(N)cc4)=NN3C(=O)CCCC(=O)O)c(Cl)nc2c1 (stereo not given) | inhibition (Salmon testes DNA): inactive |
| 6.7 | – | CCOc1ccc2cc(C3CC(c4ccc(-c5ccoc5)cc4)=NN3C(=O)CCCC(=O)O)c(Cl)nc2c1 (stereo not given) | – |
| > 25 | – | CCOc1ccc2cc(C3CC(c4ccc(O)cc4)=NN3C(=O)CCCC(=O)O)c(Cl)nc2c1 (stereo not given) | – |
| 4 | Soluble | CCOc1ccc2cc(C3CC(c4ccc(-c5ccc(Cl)nc5)cc4)=NN3C(=O)CCCC(=O)NCCCN3CCOCC3)c(Cl)nc2c1 (stereo not given) | Drug uptake [4]: Active; inhibition (Salmon testes DNA): inactive |
| 5.8 | Soluble | CCOc1ccc2cc(C3CC(c4ccc(-c5ccc(C(F)(F)F)nc5)cc4)=NN3C(=O)CCCC(=O)NCCCN3CCOCC3)c(Cl)nc2c1 (stereo not given) | Drug uptake [4]: Active |
| > 25 | – | CCOc1ccc2cc(C3CC(c4ccc([N+](=O)[O-])cc4)=NN3C(=O)CCCC(=O)O)c(Cl)nc2c1 (stereo not given) | – |

— ChEMBL document CHEMBL4616692, “Structure-Guided Optimization of Replication Protein A (RPA)-DNA Interaction Inhibitors” (ACS Med Chem Lett, 2020)
